Published values of several laboratories.
Each line is one published result; the experiments were not run side by side.
Target: Serine/threonine-protein kinase Chk2 (CHEK2, Homo sapiens, UniProt O96017)

SMILES | read-out | mode | method | concentration | quantity | value
COc1cc(Nc2ncc(F)c(Nc3ccc4c(n3)NC(=O)C(C)(C)O4)n2)cc(OC)c1OC | binding | – | competition with immobilised ligand | 10 µM | inhibition | 45%
O=c1[nH]c2ccccc2n1C1CCN(Cc2ccc(-c3[nH]c4cc5ncnc5cc4nc3-c3ccccc3)cc2)CC1 | cell-free assay | – | – | 0.5 µM | remaining signal | 100%
Cn1cc(-c2cccc(N3CCc4c(sc5c4CC(C)(C)C5)C3=O)c2CO)cc(Nc2ccncn2)c1=O | enzyme activity | inhibitor | – | 1 µM | inhibition | 1%
COc1ncccc1-c1cnn2ccc(N3CCN(C(=O)OC(C)C)CC3)nc12 | binding | – | competition with immobilised ligand | 1 µM | remaining binding | 77%
Cc1nn(C)cc1-c1nc2c(N3CCN(Cc4ccc(Cl)cc4)CC3)c(Cl)cnc2[nH]1 | binding | – | competition with immobilised ligand | 1 µM | remaining binding | 100%
Cn1cc(-c2cc(F)cc(N3CCn4c(cc5c4CCCC5)C3=O)c2CO)cc(Nc2ccc(N3CCN(C4COC4)CC3)cn2)c1=O | enzyme activity | inhibitor | – | 0.1 µM | inhibition | 11%
N#CC1(c2ccccn2)CCN(Cc2cc(C(=O)O)c(=O)n3ccccc23)CC1 | cell-free assay | – | competition with immobilised ligand | 1 µM | remaining binding | 87%
Nc1ncc(-c2nc(N3CCOCC3)nc(N3CCOCC3)n2)c(C(F)F)n1 | binding | – | competition with immobilised ligand | 10 µM | remaining binding | 75%
CC(C)(C)c1cc(C=C(C#N)C#N)cc(Br)c1O | enzyme activity | inhibitor | – | 0.5 µM | remaining activity | 104%
Cn1cncc1[C@@](O)(COc1ccc(C#N)cc1-c1ccc(OC(F)(F)F)cc1)c1ccc(C#N)cc1 | cell-free assay | – | competition with immobilised ligand | 1 µM | remaining binding | 96%
